Screens: PubChem, several laboratories
Compounds with a hit are over-represented: about 2% of the library has one in this group of screens.
PvdQ acylase = P. aeruginosa PvdQ acylase inhibitors, primary screen, biochemical, fluorescence, plate reader and imaging, single point; PvdQ acylase [Pseudomonas aeruginosa LESB58]; purified PvdQ acylase; inhibition, % at 10 µM; 340,000 tested, 0.063% active; AID 488965, 2010; in the data active = inhibition above about 30%, passing the limit was not always enough;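 also: 0% = vehicle neutral wells and 100% = reference inhibitor wells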
VIM-2 inhibitor = VIM-2 metallo-beta-lactamase inhibitors, primary screen, biochemical, epi-absorbance readout, Pseudomonas aeruginosa enzyme. purified VIM-2, nitrocefin hydrolysis, epi-absorbance fluorescence. inhibition, % at 5.6 µM. 290,000 tested, 0.89% active;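 active = inhibition above the mean of all tested compounds plus 3 SD, cutoff set per screening run, cut at about 7.5% in these data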;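 also: red hydrolysis product quenches plate fluorescence so inhibitors raise well fluorescence; 0% = enzyme with DMSO and 100% = DMSO without enzyme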
ATG4B inh = ATG4B protease inhibitors, primary screen, biochemical, fluorescence, uHTS; ATG4B cleavage of LC3-PLA2, NBD-HPC fluorescence, 1 h; inhibition, % at 8.33 µM; 340,000 tested, 0.51% active; AID 504462, 2011; in the data active = inhibition above about 40%
Target sequence (Q9Y4P1 whole entry, looked up): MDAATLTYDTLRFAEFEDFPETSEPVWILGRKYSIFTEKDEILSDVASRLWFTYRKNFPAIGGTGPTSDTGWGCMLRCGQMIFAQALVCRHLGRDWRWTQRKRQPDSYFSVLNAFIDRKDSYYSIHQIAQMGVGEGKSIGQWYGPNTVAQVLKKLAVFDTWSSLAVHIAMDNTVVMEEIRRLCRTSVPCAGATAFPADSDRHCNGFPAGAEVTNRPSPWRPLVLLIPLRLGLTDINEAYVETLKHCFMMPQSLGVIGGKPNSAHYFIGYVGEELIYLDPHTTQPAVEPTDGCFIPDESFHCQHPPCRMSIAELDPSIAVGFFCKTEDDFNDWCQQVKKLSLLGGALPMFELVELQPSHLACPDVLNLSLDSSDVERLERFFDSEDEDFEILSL
beta cell repl = inducers of MIN6 beta-cell proliferation, primary screen, ATP luminescence, uHTS; MIN6 cells proliferation, ATPlite luminescence, 48 h; cells starved in 0.2% serum; 100% = growth in 10% serum; proliferation, % at 10 µM; 330,000 tested, 0.29% active; AID 2380, 2010;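 active = compounds whose signal lies at least 3.5 SD above the mean of all wells on their plate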;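 also: 0% = DMSO-treated cells in low-serum medium and 100% = 10% serum control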
IMP-1 inh-1 = IMP-1 metallo-beta-lactamase inhibitors, primary screen, biochemical, epi-absorbance readout, Pseudomonas aeruginosa enzyme | metallo-beta-lactamase IMP-1 (Pseudomonas aeruginosa) | purified IMP-1, nitrocefin hydrolysis, epi-absorbance fluorescence | inhibition, % at 5.6 µM | 290,000 tested, 0.45% active | AID 1556, 2009;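 active = inhibition above the mean plus 3 SD of all compounds in the same screening run, cut at about 4.5% in these data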;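 also: 0% = IMP-1 with DMSO and 100% = DMSO wells lacking enzyme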
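System: purified recombinant IMP-1 beta-lactamase. Medium: Zinc- and detergent-supplemented HEPES buffer, pH 7.1. Compound: one 5.6 µM dose […]. Schedule: 15 min preincubation plus 25 min reaction at 25 °C. Technique: Epi-absorbance fluorescence, 480 nm excitation, 530 nm emission.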
HKDC1 inhibitor = HKDC1 hexokinase inhibitors, primary screen, biochemical, fluorescence, uHTS; inhibition, % at 20 µM; 340,000 tested, 0.16% active; Q2TB90; AID 493160, 2011; recombinant HKDC1, G6PDH/diaphorase resazurin coupled fluorescence;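 active = inhibition above about 35% when tested at 20 µM, limit read from the data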;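 also: plate controls were DMSO wells with enzyme for no effect and DMSO wells lacking enzyme for full effect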
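Assay system – recombinant HKDC1 (HK5) hexokinase enzyme, produced in-house · Input – HKDC1 at 5 µg/mL · Reagent – glucose plus 1 mM ATP as hexokinase substrates · Timing – 90 min reaction incubation at room temperature, dark · Measured by – G6PDH/diaphorase-coupled fluorescence, 1 mM NADP, 100 µM resazurin, 525/613 nm · Benchmarks – DMSO-enzyme wells negative, buffer-substituted wells positive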
IMP-1 inh-2 = IMP-1 metallo-beta-lactamase inhibitors, confirmation, selectivity assay for selective VIM-2 inhibitor project, biochemical, epi-absorbance readout, triplicate. purified IMP-1, nitrocefin hydrolysis, epi-absorbance fluorescence. inhibition, % at 5.6 µM. 1,300 tested, under 10 active. shares compounds with VIM-2 inhibitor; call rule not given here;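 also: 0% = enzyme with vehicle and 100% = vehicle without enzyme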
VIM-2 FRET inh = VIM-2 inhibitors in FRET format, confirmation, artefact control for selective VIM-2 inhibitor project, biochemical, epi-absorbance artifact exclusion; shares compounds with VIM-2 inhibitor; 1,300 tested, 23% active; inhibition, % at 5.6 µM; AID 1857, 2009; purified VIM-2, CCF2 FRET substrate hydrolysis;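 active = inhibition above the mean of all tested compounds plus 3 SD, cut at about 19% in these data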;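 also: 0% = VIM-2 plus DMSO and 100% = no enzyme wells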
TEM-1 counter = TEM-1 serine beta-lactamase inhibitors, counter-screen for VIM-2 inhibitor project, biochemical, epi-absorbance, HTS; shares compounds with VIM-2 inhibitor; inhibition, % at 5.6 µM; Purified TEM-1, nitrocefin hydrolysis, epi-absorbance fluorescence; 1,300 tested, 3% active;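 active = inhibition above that campaign's mean inhibition plus 3 SD, cut at about 0.46% in these data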;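 also: 0% = TEM-1 with DMSO and 100% = TEM-1 with 100 µM potassium clavulanate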
VIM-2 inh conf = VIM-2 metallo-beta-lactamase inhibitors, confirmation, biochemical, epi-absorbance, hits shared with IMP-1 screen. shares compounds with VIM-2 inhibitor. purified VIM-2, nitrocefin hydrolysis. inhibition, % at 5.6 µM. 1,300 tested, 96% active. AID 2187, 2009;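 active = inhibition of the VIM-2 beta-lactamase enzyme above about 11% from the earlier first-round screen, limit read from the data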;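 also: 0% = VIM-2 with DMSO and 100% = buffer wells without enzyme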
Numbers without * were called inactive; . = not tested or not shown.

SMILES	PvdQ acylase	VIM-2 inhibitor	ATG4B inh	beta cell repl	IMP-1 inh-1	HKDC1 inhibitor	IMP-1 inh-2	VIM-2 FRET inh	TEM-1 counter	VIM-2 inh conf
O=C1N=C(c2ccccc2)C(c2ccccc2)N1 (stereo not drawn)	-16	15*	-8	-3	-3	-4	-2	-5	-6	51*
COc1ccc(Br)cc1/C=N/n1c(-c2ccccc2)n[nH]c1=S	17	-3	-7	-3	-4	-2	.	.	.	.
Cc1ccc(N(CC(N)=O)C2SC(=O)N(C)C2=O)cc1 (stereo not drawn)	-7	-2	-10	-3	-1	-4	.	.	.	.
O=C(CN1CCN(c2ccc(F)cc2)CC1)N1CCC(Cc2ccccc2)CC1	-6	0	-5	-4	-5	-3	.	.	.	.
Cc1cc(=O)oc2c(C)c(OCC(=O)NCCCn3ccnc3)ccc12	-8	19*	12	-4	-3	3	-3	-6	-8	35*
O=C(CSc1nnc(NC(=O)c2ccccc2F)s1)Nc1ccccc1F	3	-4	-3	-7	-4	-6	.	.	.	.
CC(Oc1ccc2c3c(c(=O)oc2c1)CCC3)C(=O)NCc1ccccn1 (stereo not drawn)	-3	21*	-8	-1	0	-6	-2	3	-5	29*
Cc1ccc(C(=O)Nc2ncn[nH]2)cc1	-13	-4	-5	-1	-1	1	.	.	.	.
CCNc1nc(N)nc(-c2cc(Cl)ccc2O)n1	-5	-3	20	-1	-3	-2	.	.	.	.
Cc1cc(OCC(=O)Nc2cccnc2)c2c(C)cc(=O)oc2c1	-16	21*	-4	1	-1	1	-3	-3	-8	33*
O=C(OCCCc1cc2ccccc2c(=O)o1)c1ccc2c(c1)OCO2	10	.	13	5	.	-1	.	.	.	.
COc1ccc(OC)c(C(=O)NC(CC(N)=O)c2ccc(NCCN3CCOCC3)c([N+](=O)[O-])c2)c1 (stereo not drawn)	-7	.	-1	-6	.	4	.	.	.	.
COc1ccccc1NS(=O)(=O)c1cccc(C(=O)NCc2ccco2)c1	-7	-1	7	0	-2	-1	.	.	.	.
COc1cnc(-c2ccccn2)nc1Oc1cccc(Cl)c1	1	17*	-1	-2	-4	0	-4	-31	-4	36*
CN1CCN(c2ccc(Nc3ccnc4cc(Cl)ccc34)cc2)CC1	-16	87*	2	-6	2	4	-2	-10	-6	88*
O=C1Nc2ccccc2C1C(C[N+](=O)[O-])c1ccccn1 (stereo not drawn)	4	-3	3	-3	-1	-2	.	.	.	.
COc1cc(OC)c(C#N)c(S(=O)(=O)Cc2ccccc2)c1	-13	3	-15	-1	-2	-2	.	.	.	.
Cc1nn(C)c(C(=O)N/N=C/c2cccc(Oc3ccccc3)c2)c1Br	-10	-2	-1	0	-4	5	.	.	.	.
